Assay results: ChEMBL document CHEMBL1144737, “Synthesis and antifungal activity of novel sulfoxide derivatives containing trimethoxyphenyl substituted 1,3,4-thiadiazole and 1,3,4-oxadiazole moiety” (Bioorg Med Chem, 2008)
Values after ≈ are worked out from the molar mass of the structure shown.

What was measured:
Fusarium graminearum [1] = assay: Antifungal activity against Gibberella zeae at 50 ug/ml by poison plate technique; format: functional
Outline: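 Poison-plate (mycelial growth rate) test at a single final concentration in PDA. Fungus was pre-grown 4 days at 27±1 °C, and a 4 mm mycelial plug was placed at the plate centre and incubated 5 days at 27±1 °C. Acetone in sterile water was the untreated control. Triplicate plates were used; inhibition % = (C−T)/(C−0.4)×100 from colony diameters.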

Fusarium oxysporum [2] = assay: Antifungal activity against Fusarium oxysporum at 50 ug/ml by poison plate technique; format: functional
Outline: (§1)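 Poison plate method. Compound in PDA at 50 µg/mL final. Fungi precultured on PDA at 27 ± 1 °C for 4 days, then a ~4 mm mycelial disc was placed in the plate centre and incubated at 27 ± 1 °C for 5 days. Acetone in sterile water was the blank and hymexazol the positive control. Three replicates. Colony diameter was measured and I(%) = [(C − T)/(C − 0.4)] × 100.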

Cytospora [3] = assay: Antifungal activity against Cytospora mandshurica at 50 ug/ml by poison plate technique; format: functional; outline: as §1
Fusarium graminearum [4] = assay: Antifungal activity against Gibberella zeae by poison plate technique; format: functional, organism-based
Outline: (§2)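 Poison-plate assay on PDA against nine plant-pathogenic fungi at 100, 50, 25, 12.5 and 6.25 in the medium. Cultures were grown 4 days at 27±1 °C, and 4 mm mycelial plugs were placed centrally on plates and incubated 5 days at 27±1 °C. Acetone in sterile water was the blank. Inhibition % = (C−T)/(C−0.4)×100 from colony diameters. EC50 was obtained by probit analysis, averaged from at least three separate analyses.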

Cytospora [5] = assay: Antifungal activity against Cytospora mandshurica by poison plate technique; format: functional; outline: as §2
Thanatephorus cucumeris = assay: Antifungal activity against Thanatephorus cucumeris by poison plate technique; format: functional, organism-based; outline: as §2
Phytophthora infestans = assay: Antifungal activity against Phytophthora infestans by poison plate technique; format: functional, organism-based; outline: as §2
Botrytis cinerea = assay: Antifungal activity against Botrytis cinerea by poison plate technique; format: functional, organism-based; outline: as §2
Sclerotinia sclerotiorum [6] = assay: Antifungal activity against Sclerotinia sclerotiorum by poison plate technique; format: functional, organism-based; outline: as §2
[7] = tested on: Colletotrichum gloeosporioides; assay: Antifungal activity against Colletotrichum gloeosporioides by poison plate technique; format: functional, organism-based; outline: as §2
Sclerotinia sclerotiorum [8] = assay: Effect on membrane permeability of Sclerotinia sclerotiorum at 100 ug/ml after 240 mins relative to control; format: functional, organism-based
Outline: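 Washed S. sclerotiorum mycelium (1 g) was placed in tubes with the compound. Conductivity was read over time from 0 to 360 min, then after boiling and cooling. Relative permeability P% = (J1−J0)/(J2−J0)×100.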

Sclerotinia sclerotiorum [9] = assay: Change in mycelial N-acetyl-glucosamine content in Sclerotinia sclerotiorum after 24 hrs; format: functional
Outline: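 S. sclerotiorum was grown 15 days in Czapek broth shaken at 140 rpm and 27 °C, then dosed at 100 and sampled at 24 h. Dried mycelium (1.0 g) was ground in 0.05 mol/L Tris–HCl pH 7.5 and centrifuged at 15,000g, 4 °C. Supernatant with K2B4O7 was boiled 3 min, then 1% DMAB was added, 20 min at 36 °C, A544. Three repetitions.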

Sclerotinia sclerotiorum [10] = assay: Change in mycelial chitinase activity in Sclerotinia sclerotiorum assessed as N-acetyl-glucosamine level after 24 hrs
Outline: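 Mycelial extract came from S. sclerotiorum grown 15 days in shaken Czapek broth at 27 °C, dosed at 100 and harvested at 24 h, in Tris–HCl pH 7.5. Extract was incubated with colloidal chitin 1 h at 37 °C, boiled and centrifuged. Released GlcNAc was read with 0.8 M K2B4O7, boiling, 1% DMAB, 20 min at 36 °C, A544. The blank was boiled before incubation.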

Sclerotinia sclerotiorum [11] = assay: Change in mycelial soluble protein content in Sclerotinia sclerotiorum after 24 hrs; format: functional
Outline: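 Soluble protein was measured in extracts of S. sclerotiorum cultured 15 days in shaken Czapek broth at 27 °C, treated at 100 and harvested at 24 h. Dried mycelium was ground in 0.05 mol/L Tris–HCl pH 7.5 and centrifuged; absorbance was read at 595 nm with buffer blank. Three repetitions.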

Fusarium oxysporum [12] = assay: Antifungal activity against Fusarium oxysporum by poison plate technique; format: functional, organism-based
Outline: (§3)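 Poison plate mycelial growth assay on PDA at 100, 50, 25, 12.5 and 6.25 µg/mL. Mycelial discs were grown at 27 ± 1 °C for 5 days and radial colony growth was measured. EC50 was estimated by probit analysis and averaged from at least three separate analyses.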

Rhizoctonia solani = assay: Antifungal activity against Rhizoctonia solani by poison plate technique; format: functional, organism-based; outline: as §3
Sclerotinia sclerotiorum [13] = assay: Effect on sporule germination in Sclerotinia sclerotiorum assessed as germination ratio at 80 ug/ml; format: functional
Outline: (§4)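 Compound was mixed into PDA at 0, 20, 40, 60, 80 and 100 µg/mL, and 0.5 mL spore suspension was spread per plate. Plates were incubated at 27 °C and checked every 2 h after 24 h. Germination was scored when control germination exceeded 90%, in three fields per dish, with three replicates. GR% = 100 × G/S.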

Sclerotinia sclerotiorum [14] = assay: Effect on sporule germination in Sclerotinia sclerotiorum assessed as germination ratio at 100 ug/ml; format: functional; outline: as §4
Sclerotinia sclerotiorum [15] = assay: Change in mycelial reducing sugar level in Sclerotinia sclerotiorum upto 3 hrs relative to control; format: functional; design: scale not given: the % may be the effect or the level left
Outline: (§5)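 S. sclerotiorum was grown from six 4 mm discs in 90 mL Czapek medium, shaken at 140 rpm and 27 °C for 15 days. Compound was then added at 100 µg/mL. Mycelium was harvested at 0.5–24 h, ground in 0.05 mol/L Tris–HCl pH 7.5 and centrifuged at 15,000g, 4 °C, for 30 min. Three repetitions. Supernatant read-outs: reducing sugar by DNS at 540 nm against glucose; chitosan (D-GlcNAc) by K2B4O7/DMAB at 544 nm; pyruvate by DNPH/NaOH at 520 nm; protein at 595 nm. Tris–HCl blank.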

Sclerotinia sclerotiorum [16] = assay: Change in mycelial reducing sugar level in Sclerotinia sclerotiorum after 24 hrs; format: functional; outline: as §5
Sclerotinia sclerotiorum [17] = assay: Change in mycelial reducing sugar level in Sclerotinia sclerotiorum after 24 hrs relative to hymexazol; format: functional; design: scale not given: the % may be the effect or the level left; outline: as §5
Sclerotinia sclerotiorum [18] = assay: Change in mycelial chitosan content in Sclerotinia sclerotiorum after 6 hrs; format: functional; outline: as §5
Sclerotinia sclerotiorum [19] = assay: Change in mycelial soluble protein content in Sclerotinia sclerotiorum after 0.5 hr relative to control; format: functional; outline: as §5
Sclerotinia sclerotiorum [20] = assay: Change in mycelial pyruvate content in Sclerotinia sclerotiorum after 24 hrs; format: functional; outline: as §5

CCOC(=O)C[S+]([O-])c1nnc(-c2cc(OC)c(OC)c(OC)c2)s1 (stereo unspecified)
inhibition at 50 µg/mL (Fusarium graminearum [1]): 34.8%
inhibition at 50 µg/mL (Fusarium oxysporum [2]): 4.58%
inhibition at 50 µg/mL (Cytospora [3]): 8.42%

COc1cccc(C[S+]([O-])c2nnc(-c3cc(OC)c(OC)c(OC)c3)s2)c1 (stereo unspecified)
inhibition at 50 µg/mL (Fusarium graminearum [1]): 8.29%
inhibition at 50 µg/mL (Fusarium oxysporum [2]): 8.65%
inhibition at 50 µg/mL (Cytospora [3]): 11%

COc1cc(-c2nnc([S+]([O-])Cc3ccccc3)s2)cc(OC)c1OC (stereo unspecified)
inhibition at 50 µg/mL (Fusarium graminearum [1]): 26.9%
inhibition at 50 µg/mL (Fusarium oxysporum [2]): 15.5%
inhibition at 50 µg/mL (Cytospora [3]): 16%

Cc1cc(O)no1 [HYMEXAZOL]
inhibition at 50 µg/mL (Fusarium graminearum [1]): 53.7%
inhibition at 50 µg/mL (Fusarium oxysporum [2]): 52.1%
inhibition at 50 µg/mL (Cytospora [3]): 52%
EC50 (Fusarium graminearum [4]): 26.4 µg/mL (≈ 266 µM)
EC50 (Cytospora [5]): 21.4 µg/mL (≈ 216 µM)
EC50 (Thanatephorus cucumeris): 40.4 µg/mL (≈ 408 µM)
EC50 (Phytophthora infestans): 25.1 µg/mL (≈ 253 µM)
EC50 (Botrytis cinerea): 5.12 µg/mL (≈ 51.7 µM)
EC50 (Sclerotinia sclerotiorum [6]): 4.63 µg/mL (≈ 46.7 µM)
EC50 [7]: 15.8 µg/mL (≈ 159 µM)
permeability (Sclerotinia sclerotiorum [8]): 24.6%
Activity (Sclerotinia sclerotiorum [9]): 0.13 mg/mL
Activity (Sclerotinia sclerotiorum [10]): 0.124 mg/mL
Activity (Sclerotinia sclerotiorum [11]): 0.91 mg/mL

COc1cc(-c2nnc([S+]([O-])Cc3ccc(F)cc3)s2)cc(OC)c1OC (stereo unspecified)
inhibition at 50 µg/mL (Fusarium graminearum [1]): 6.4%
inhibition at 50 µg/mL (Fusarium oxysporum [2]): 2.54%
inhibition at 50 µg/mL (Cytospora [3]): 3.83%

CCOC(=O)C[S+]([O-])c1nnc(-c2cc(OC)c(OC)c(OC)c2)o1 (stereo unspecified)
inhibition at 50 µg/mL (Fusarium graminearum [1]): 18.1%
inhibition at 50 µg/mL (Fusarium oxysporum [2]): 1.47%
inhibition at 50 µg/mL (Cytospora [3]): 6.9%

COc1cc(-c2nnc([S+]([O-])Cc3ccccc3)o2)cc(OC)c1OC (stereo unspecified)
inhibition at 50 µg/mL (Fusarium graminearum [1]): 53.3%
inhibition at 50 µg/mL (Fusarium oxysporum [2]): 52.3%
inhibition at 50 µg/mL (Cytospora [3]): 56.1%
EC50 (Fusarium graminearum [4]): 28.8 µg/mL (≈ 77 µM)
EC50 (Fusarium oxysporum [12]): 58.5 µg/mL (≈ 156 µM)
EC50 (Cytospora [5]): 64 µg/mL (≈ 171 µM)
EC50 (Rhizoctonia solani): 44.7 µg/mL (≈ 119 µM)
EC50 (Thanatephorus cucumeris): 23.4 µg/mL (≈ 62.6 µM)
EC50 (Phytophthora infestans): 33.1 µg/mL (≈ 88.4 µM)
EC50 (Botrytis cinerea): 21.6 µg/mL (≈ 57.8 µM)
EC50 (Sclerotinia sclerotiorum [6]): 19.9 µg/mL (≈ 53.2 µM)
EC50 [7]: 39.4 µg/mL (≈ 105 µM)
Activity (Sclerotinia sclerotiorum [13]): 12.6%
Activity (Sclerotinia sclerotiorum [14]): 5.4%
permeability (Sclerotinia sclerotiorum [8]): 26.7%
Activity (Sclerotinia sclerotiorum [15]): 13.3%
Activity (Sclerotinia sclerotiorum [16]): 0.37 mg/mL
Activity (Sclerotinia sclerotiorum [17]): 8.8%
Activity (Sclerotinia sclerotiorum [18]): 0.12 mg/mL
Activity (Sclerotinia sclerotiorum [9]): 0.12 mg/mL
Activity (Sclerotinia sclerotiorum [10]): 0.125 mg/mL
Activity (Sclerotinia sclerotiorum [19]): 43%
Activity (Sclerotinia sclerotiorum [11]): 0.69 mg/mL
Activity (Sclerotinia sclerotiorum [20]): 0.19 mg/mL

CCOCC[S+]([O-])c1nnc(-c2cc(OC)c(OC)c(OC)c2)s1 (stereo unspecified)
inhibition at 50 µg/mL (Fusarium graminearum [1]): 16.8%
inhibition at 50 µg/mL (Fusarium oxysporum [2]): 8.14%
inhibition at 50 µg/mL (Cytospora [3]): 16.1%
